# Test system: Mycobacterium tuberculosis
# Assay: Antimycobacterial activity against multidrug-resistant Mycobacterium tuberculosis by agar dilution method
# Assay type: functional
# Method in brief: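 Agar dilution MIC on Middlebrook 7H11 agar supplemented with OADC, following NCCLS-like procedure; determined in duplicate.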
row,Structure (SMILES),MIC
1,Cc1ccc2ccc(C(=O)NCC3=C[C@@H]4Oc5ccccc5C(=O)C4=CN3c3ncccc3C)cc2c1,0.13 µM
2,Cc1cccnc1N1C=C2C(=O)c3ccccc3O[C@H]2C=C1CNC(=O)c1cccc(Cl)c1,1.7 µM
3,Cc1cccnc1N1C=C2C(=O)c3ccccc3O[C@H]2C=C1CNC(=O)c1ccc(Cl)cc1,3.4 µM
4,O=C(NCC1=C[C@@H]2Oc3ccccc3C(=O)C2=CN1c1ncc(Br)cc1Br)c1ccc(Cl)cc1,2.95 µM
5,Cc1ccc(C(=O)NCC2=C[C@@H]3Oc4ccccc4C(=O)C3=CN2c2ncccc2C)cc1,1.78 µM
6,O=C(NCC1=C[C@@H]2Oc3ccccc3C(=O)C2=CN1c1ncc(Br)cc1Br)c1ccc2ccccc2c1,5.04 µM
7,Cc1ccc2ccc(C(=O)NCC3=C[C@@H]4Oc5ccccc5C(=O)C4=CN3c3ncc(Br)cc3Br)cc2c1,0.61 µM
8,CCc1ccc(C(=O)NCC2=C[C@@H]3Oc4ccccc4C(=O)C3=CN2c2ncccc2C)cc1,0.07 µM
9,CCc1ccc(C(=O)NCC2=C[C@@H]3Oc4ccccc4C(=O)C3=CN2c2ncc(Br)cc2Br)cc1,1.3 µM
10,O=C(NCC1=C[C@@H]2Oc3ccccc3C(=O)C2=CN1c1ncc(Br)cc1Br)c1cccc(Cl)c1,2.6 µM
11,Cc1cccnc1N1C=C2C(=O)c3ccccc3O[C@H]2C=C1CNC(=O)c1ccc2ccccc2c1,0.42 µM
12,O=C(NCC1=C[C@@H]2Oc3ccccc3C(=O)C2=CN1c1ncc(Br)cc1Br)c1ccc(Cl)c(Cl)c1,4.91 µM
13,COc1ccc(C(=O)NCC2=C[C@@H]3Oc4ccccc4C(=O)C3=CN2c2ncccc2C)cc1,3.44 µM
14,Cc1cccnc1N1C=C2C(=O)c3ccccc3O[C@H]2C=C1CNC(=O)c1ccc(F)cc1,7.09 µM
15,Cc1cccnc1N1C=C2C(=O)c3ccccc3O[C@H]2C=C1CNC(=O)c1ccccc1,3.68 µM
16,CC[C@@H](CO)NCCN[C@@H](CC)CO [ETHAMBUTOL],122 µM
17,NNC(=O)c1ccncc1 [ISONIAZID],45.6 µM
18,CO[C@H]1/C=C/O[C@@]2(C)Oc3c(C)c(O)c4c(O)c(c(/C=N/N5CCN(C)CC5)c(O)c4c3C2=O)NC(=O)/C(C)=C\C=C\[C@H](C)[C@H](O)[C@@H](C)[C@@H](O)[C@@H](C)[C@H](OC(C)=O)[C@@H]1C [RIFAMPIN],3.79 µM

# Test system: not listed separately
# Assay: Selectivity index, ratio of IC50 for african green monkey Vero cells to MIC for multidrug-resistant Mycobacterium tuberculosis
# Assay type: functional
row,Structure (SMILES),Selectivity Index
1,CCc1ccc(C(=O)NCC2=C[C@@H]3Oc4ccccc4C(=O)C3=CN2c2ncccc2C)cc1,1977

# Source: ChEMBL document CHEMBL1154729, “Discovery of novel antitubercular 2,10-dihydro-4aH-chromeno[3,2-c]pyridin-3-yl derivatives” (Eur J Med Chem, 2010)
